Measurements as given in ChEMBL document CHEMBL4017500 (J Med Chem, 2017).
The source made the active and inactive calls. The rule behind the calls is not given here.

Legend:
[1] = target: T1, Protein deacetylase HDAC6 (Homo sapiens) (UniProt Q9UBN7); assay: Inhibition of full length human N-terminal GST-tagged HDAC6 expressed in baculovirus infected sf9 cells at 50 to 100 uM using HDAC substrate 3 preincubated for 5 mins followed by substrate addition measured after 30 mins by fluorescence assay
T1 sequence (whole entry): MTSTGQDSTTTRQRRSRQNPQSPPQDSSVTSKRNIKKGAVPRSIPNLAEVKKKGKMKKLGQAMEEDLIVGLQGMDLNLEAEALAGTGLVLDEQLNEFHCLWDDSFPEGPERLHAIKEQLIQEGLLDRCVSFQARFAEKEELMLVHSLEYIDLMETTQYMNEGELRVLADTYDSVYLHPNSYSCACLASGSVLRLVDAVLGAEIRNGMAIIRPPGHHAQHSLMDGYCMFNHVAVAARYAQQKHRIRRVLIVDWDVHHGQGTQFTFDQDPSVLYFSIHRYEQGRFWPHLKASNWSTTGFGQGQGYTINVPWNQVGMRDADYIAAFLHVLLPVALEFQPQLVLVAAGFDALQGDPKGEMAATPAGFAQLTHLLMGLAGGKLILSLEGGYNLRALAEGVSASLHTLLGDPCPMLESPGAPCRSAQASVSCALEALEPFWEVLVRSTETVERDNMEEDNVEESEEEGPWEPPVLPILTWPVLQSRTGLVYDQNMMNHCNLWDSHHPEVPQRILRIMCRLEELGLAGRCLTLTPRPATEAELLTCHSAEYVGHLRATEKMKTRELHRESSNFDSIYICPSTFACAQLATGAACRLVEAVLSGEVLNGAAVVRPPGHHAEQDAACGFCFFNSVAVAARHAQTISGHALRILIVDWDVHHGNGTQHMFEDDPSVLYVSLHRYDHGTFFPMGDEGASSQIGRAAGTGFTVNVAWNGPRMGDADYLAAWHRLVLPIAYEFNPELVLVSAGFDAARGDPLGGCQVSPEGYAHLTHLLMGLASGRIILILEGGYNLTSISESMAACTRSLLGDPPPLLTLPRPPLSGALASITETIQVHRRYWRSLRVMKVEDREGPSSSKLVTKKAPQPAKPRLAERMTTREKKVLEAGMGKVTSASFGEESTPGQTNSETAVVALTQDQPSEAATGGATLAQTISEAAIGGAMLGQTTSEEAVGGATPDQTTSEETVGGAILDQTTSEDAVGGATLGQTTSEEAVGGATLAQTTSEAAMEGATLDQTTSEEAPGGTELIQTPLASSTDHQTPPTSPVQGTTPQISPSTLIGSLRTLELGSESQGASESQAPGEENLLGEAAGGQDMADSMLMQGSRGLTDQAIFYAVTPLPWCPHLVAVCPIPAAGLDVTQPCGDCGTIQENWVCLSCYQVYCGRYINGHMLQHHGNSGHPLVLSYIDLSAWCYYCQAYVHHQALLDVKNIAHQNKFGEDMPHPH
How it was run: (§1)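 Inhibitor pre-incubated 5 min, then HDAC substrate 3 (20 μM) added, 30 min at 37 °C. Developer added for 15 min at room temperature; fluorescence read at ex/em 360/460 nm. Activity relative to no-inhibitor wells, with 200 μM SAHA as 0%. Run in triplicate.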

Escherichia coli [2] = assay: Effect on growth of Escherichia coli isolate Ah8.75 at 100 mg/L after 18 to 20 hrs by broth microdilution assay
How it was run: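 Mueller-Hinton broth microdilution per CLSI, triplicate. blaNDM-1 clinical isolates grown from OD600 0.1 to 0.224 (~1–2 × 10^8 CFU/mL), diluted 3 μL into 4997 μL MH, and 100 μL added to 100 μL of compound (100 mg/L) alone. Incubated 37 °C for 18–20 h, then scored for growth.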

Bacteria = assay: Binding affinity to bacterial NDM-1 expressed in Escherichia coli BL21(DE3) assessed as intrinsic tryptophan fluorescence quenching up to 32 uM after 30 mins by luminescence spectrometric method relative to control
How it was run: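 NDM-1 at 2 μM final in 50 mM HEPES pH 7.5 mixed with compound at 4–32 μM, incubated 30 min. Emission scanned 300–400 nm with excitation at 280 nm. Relative tryptophan fluorescence read at 348 nm, with buffer set to 0% and inhibitor-free NDM-1 to 100%. Control run with 2 μM L-tryptophan in place of enzyme.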

Escherichia coli [3] = assay: Inhibition of NDM1 in Escherichia coli isolate Ah8.74 assessed as potentiation of imipenem-induced antibacterial activity by measuring imipenem MIC at 100 mg/L after 18 to 20 hrs by broth microdilution assay (reference value: 8 mg/L)
Escherichia coli [4] = assay: Inhibition of NDM1 in Escherichia coli isolate Ch8.70 assessed as potentiation of imipenem-induced antibacterial activity by measuring imipenem MIC at 100 mg/L after 18 to 20 hrs by broth microdilution assay (reference value: 16 mg/L)
[5] = target: T1, Protein deacetylase HDAC6 (Homo sapiens); assay: Inhibition of full length human N-terminal GST-tagged HDAC6 expressed in baculovirus infected sf9 cells at 10 uM using HDAC substrate 3 preincubated for 5 mins followed by substrate addition measured after 30 mins by fluorescence assay; how it was run: as §1
[6] = target: Macrophage metalloelastase (Homo sapiens) (UniProt P39900); assay: Inhibition of human MMP12 (Phe99 to Leu271 residues) expressed in Escherichia coli at 10 uM using Mca-Pro-LeuGly-Leu-Dpa-Ala-Arg-NH2.AcOH as substrate preincubated for 30 mins followed by substrate addition measured after 20 mins by fluorescence assay relative to control
How it was run: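 Human recombinant MMP-2 (1.16 U/well) or MMP-12 (0.007 U/well) in 50 mM HEPES, 10 mM CaCl2, 0.05% Brij-35, pH 7.5. Enzyme and inhibitor pre-incubated 30 min at 37 °C, then OmniMMP fluorogenic substrate (4 μM) added. Fluorescence rise followed 20 min at ex/em 320/400 nm. Activity relative to no-inhibitor wells, with 200 μM NSA as 0%. Run in triplicate.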

Chain of Macrophage metalloelastase (Homo sapiens) (P39900 106-470 limits assumed): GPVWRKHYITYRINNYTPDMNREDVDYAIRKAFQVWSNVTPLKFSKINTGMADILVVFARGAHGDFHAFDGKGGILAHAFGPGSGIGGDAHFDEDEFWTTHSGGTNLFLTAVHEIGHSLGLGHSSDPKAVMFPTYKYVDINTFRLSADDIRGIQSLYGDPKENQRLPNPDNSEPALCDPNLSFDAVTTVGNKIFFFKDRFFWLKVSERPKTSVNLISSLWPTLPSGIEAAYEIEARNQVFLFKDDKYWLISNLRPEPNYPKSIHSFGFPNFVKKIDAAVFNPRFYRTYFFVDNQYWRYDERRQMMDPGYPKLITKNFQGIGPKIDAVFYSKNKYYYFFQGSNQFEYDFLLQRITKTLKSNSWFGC

SMILES: Nc1cccc(-c2cc(C(=O)O)nc(C(=O)O)c2)c1
- inhibition [1]: < 50%
- Activity (Escherichia coli [2]): Non-Toxic
- Activity (Bacteria): 50 to 60%
- MIC (Escherichia coli [3]): 0.5 µg/mL
- MIC (Escherichia coli [4]): 0.5 µg/mL
- inhibition [5]: inactive
- inhibition [6]: 48%
